Converted amounts (≈) assume the structure as drawn.
Experiments:
Assay type in all cases: functional
[1] = test system: Aspergillus fumigatus; assay: Antifungal activity against Aspergillus fumigatus after 16 to 18 hrs by serial dilution method; conditions: for MIC: Aspergillus fumigatus
[2] = test system: Aspergillus flavus; assay: Antifungal activity against Aspergillus flavus after 16 to 18 hrs by serial dilution method; conditions: for MIC: Aspergillus flavus
In short: (§1)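 The test compound was dissolved in DMF and serially diluted. A standard drop of the prepared microbial culture was added to each dilution, and tubes were incubated at 37 °C for 16–18 h. MIC was taken as the highest dilution that stayed clear with no visible turbidity.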

[3] = test system: Escherichia coli; assay: Antibacterial activity against Escherichia coli after 16 to 18 hrs by serial dilution method; conditions: for MIC: Escherichia coli; in short: as §1
[4] = test system: Trichophyton mentagrophytes; assay: Antifungal activity against Trichophyton mentagrophytes after 16 to 18 hrs by serial dilution method; conditions: for MIC: Trichophyton mentagrophytes
[5] = test system: Pseudomonas aeruginosa; assay: Antibacterial activity against Pseudomonas aeruginosa after 16 to 18 hrs by serial dilution method; conditions: for MIC: Pseudomonas aeruginosa; in short: as §1
[6] = test system: Staphylococcus aureus; assay: Antibacterial activity against Staphylococcus aureus after 16 to 18 hrs by serial dilution method; conditions: for MIC: Staphylococcus aureus; in short: as §1
[7] = test system: Klebsiella pneumoniae; assay: Antibacterial activity against Klebsiella pneumoniae after 16 to 18 hrs by serial dilution method; conditions: for MIC: Klebsiella pneumoniae
[8] = test system: Talaromyces marneffei; assay: Antifungal activity against Penicillium marneffei after 16 to 18 hrs by serial dilution method; conditions: for MIC: Talaromyces marneffei; in short: as §1

Row | SMILES | MIC [1] [µg/mL] | MIC [2] [µg/mL] | MIC [3] [µg/mL] | MIC [4] [µg/mL] | MIC [5] [µg/mL] | MIC [6] [µg/mL] | MIC [7] [µg/mL] | MIC [8] [µg/mL] | inhibition zone (IZ) [1] [mm] | inhibition zone (IZ) [2] [mm] | inhibition zone (IZ) [3] [mm] | inhibition zone (IZ) [4] [mm] | inhibition zone (IZ) [5] [mm] | inhibition zone (IZ) [6] [mm] | inhibition zone (IZ) [7] [mm] | inhibition zone (IZ) [8] [mm]
1 | COc1cc(-c2nnc(-c3ccccc3COc3ccc(Cl)cc3)o2)cc(OC)c1OC | 6.25 (≈ 13.8 µM) | 6.25 (≈ 13.8 µM) | 6.25 (≈ 13.8 µM) | 6.25 (≈ 13.8 µM) | 6.25 (≈ 13.8 µM) | 6.25 (≈ 13.8 µM) | 6.25 (≈ 13.8 µM) | 6.25 (≈ 13.8 µM) | 16 | 16 | 16 | 16 | 16 | 16 | 16 | 16
2 | COc1cc(-c2nnc(-c3ccccc3COc3ccc(C)cc3)o2)cc(OC)c1OC | 6.25 (≈ 14.5 µM) | 12.5 (≈ 28.9 µM) | 6.25 (≈ 14.5 µM) | 12.5 (≈ 28.9 µM) | 6.25 (≈ 14.5 µM) | 6.25 (≈ 14.5 µM) | 6.25 (≈ 14.5 µM) | 6.25 (≈ 14.5 µM) | 16 | 11 | 16 | 11 | 16 | 16 | 16 | 16
3 | Clc1ccc(OCc2ccccc2-c2nnc(SCc3ccc(Cl)cc3Cl)o2)cc1 | 6.25 (≈ 13.1 µM) | 6.25 (≈ 13.1 µM) | 6.25 (≈ 13.1 µM) | 6.25 (≈ 13.1 µM) | 6.25 (≈ 13.1 µM) | 6.25 (≈ 13.1 µM) | 6.25 (≈ 13.1 µM) | 6.25 (≈ 13.1 µM) | 16 | 16 | 16 | 16 | 16 | 16 | 16 | 16
4 | Cc1ccc(OCc2ccccc2-c2nnc(-c3ccc(Cl)cc3)o2)cc1 | 25 (≈ 66.3 µM) | 25 (≈ 66.3 µM) | 25 (≈ 66.3 µM) | 25 (≈ 66.3 µM) | 25 (≈ 66.3 µM) | 25 (≈ 66.3 µM) | 25 (≈ 66.3 µM) | 25 (≈ 66.3 µM) | <10 | <10 | <10 | <10 | <10 | <10 | <10 | <10
5 | Clc1ccc(OCc2ccccc2-c2nnc(-c3cccc(Br)c3)o2)cc1 | 25 (≈ 56.6 µM) | 25 (≈ 56.6 µM) | 25 (≈ 56.6 µM) | 25 (≈ 56.6 µM) | 25 (≈ 56.6 µM) | 25 (≈ 56.6 µM) | 25 (≈ 56.6 µM) | 25 (≈ 56.6 µM) | <10 | <10 | <10 | <10 | <10 | <10 | <10 | <10
6 | Cc1ccc(OCc2ccccc2-c2nn(CNc3cccc(C(F)(F)F)c3)c(=S)o2)cc1 | 6.25 (≈ 13.3 µM) | 6.25 (≈ 13.3 µM) | 6.25 (≈ 13.3 µM) | 6.25 (≈ 13.3 µM) | 6.25 (≈ 13.3 µM) | 6.25 (≈ 13.3 µM) | 6.25 (≈ 13.3 µM) | 6.25 (≈ 13.3 µM) | 16 | 16 | 16 | 16 | 16 | 16 | 16 | 16
7 | Clc1ccc(OCc2ccccc2-c2nnc(-c3ccc(Cl)cc3)o2)cc1 | 25 (≈ 62.9 µM) | 25 (≈ 62.9 µM) | 25 (≈ 62.9 µM) | 25 (≈ 62.9 µM) | 25 (≈ 62.9 µM) | 25 (≈ 62.9 µM) | 25 (≈ 62.9 µM) | 25 (≈ 62.9 µM) | <10 | <10 | <10 | <10 | <10 | <10 | <10 | <10
8 | Cc1ccc(Cl)c(NCn2nc(-c3ccccc3COc3ccc(Cl)cc3)oc2=S)c1 | 25 (≈ 52.9 µM) | 25 (≈ 52.9 µM) | 25 (≈ 52.9 µM) | 25 (≈ 52.9 µM) | 25 (≈ 52.9 µM) | 25 (≈ 52.9 µM) | 25 (≈ 52.9 µM) | 25 (≈ 52.9 µM) | <10 | <10 | <10 | <10 | <10 | <10 | <10 | <10
9 | Clc1ccc(OCc2ccccc2-c2nnc(-c3cccnc3Cl)o2)cc1 |  |  | 12.5 (≈ 31.4 µM) |  | 12.5 (≈ 31.4 µM) | 12.5 (≈ 31.4 µM) | 12.5 (≈ 31.4 µM) |  |  |  | 11 |  | 11 | 11 | 11 | 
10 | Cc1ccc(OCc2ccccc2-c2nnc(-c3cccnc3Cl)o2)cc1 |  |  | 12.5 (≈ 33.1 µM) |  | 12.5 (≈ 33.1 µM) | 12.5 (≈ 33.1 µM) | 12.5 (≈ 33.1 µM) |  |  |  | 11 |  | 11 | 11 | 11 | 
11 | Cc1cc(C2CCCCC2)n(O)c(=O)c1.NCCO [CICLOPIROX OLAMINE] | 6.25 | 3.12 |  | 3.12 |  |  |  | 6.25 | 25 | 25 |  | 27 |  |  |  | 20
12 | Cc1ccccc1OCc1ccccc1-c1nnc(-c2cccnc2Cl)o1 |  |  | 12.5 (≈ 33.1 µM) |  | 12.5 (≈ 33.1 µM) | 12.5 (≈ 33.1 µM) | 12.5 (≈ 33.1 µM) |  |  |  | 11 |  | 11 | 11 | 11 | 
13 | O=C(O)c1cn(C2CC2)c2cc(N3CCNCC3)c(F)cc2c1=O [CIPROFLOXACIN] |  |  |  |  |  |  | 1.56 (≈ 4.71 µM) |  |  |  |  |  | 25 | 30 | 22 | 

Further lines, with some results ahead:

Row | MIC [1] [µg/mL] | MIC [2] [µg/mL] | MIC [3] [µg/mL] | MIC [4] [µg/mL] | MIC [5] [µg/mL] | MIC [6] [µg/mL] | MIC [7] [µg/mL] | MIC [8] [µg/mL] | SMILES | inhibition zone (IZ) [1] [mm] | inhibition zone (IZ) [2] [mm] | inhibition zone (IZ) [3] [mm] | inhibition zone (IZ) [4] [mm] | inhibition zone (IZ) [5] [mm] | inhibition zone (IZ) [6] [mm] | inhibition zone (IZ) [7] [mm] | inhibition zone (IZ) [8] [mm]
14 | 25 (≈ 76.6 µM) | 25 (≈ 76.6 µM) | 25 (≈ 76.6 µM) | 25 (≈ 76.6 µM) | 25 (≈ 76.6 µM) | 25 (≈ 76.6 µM) | 25 (≈ 76.6 µM) | 25 (≈ 76.6 µM) | CCSc1nnc(-c2ccccc2COc2ccccc2C)o1 | <10 | <10 | <10 | <10 | <10 | <10 | <10 | <10
15 | 12.5 (≈ 28.2 µM) | 12.5 (≈ 28.2 µM) | 12.5 (≈ 28.2 µM) | 12.5 (≈ 28.2 µM) | 12.5 (≈ 28.2 µM) | 12.5 (≈ 28.2 µM) | 12.5 (≈ 28.2 µM) | 12.5 (≈ 28.2 µM) | Clc1ccc(CSc2nnc(-c3ccccc3COc3ccc(Cl)cc3)o2)cc1 | 11 | 11 | 11 | 11 | 11 | 11 | 11 | 11
16 | 25 (≈ 61.1 µM) | 25 (≈ 61.1 µM) | 25 (≈ 61.1 µM) | 25 (≈ 61.1 µM) | 25 (≈ 61.1 µM) | 25 (≈ 61.1 µM) | 25 (≈ 61.1 µM) | 25 (≈ 61.1 µM) | Clc1ccc(OCc2ccccc2-c2nnc(SCc3ccccc3)o2)cc1 | <10 | <10 | <10 | <10 | <10 | <10 | <10 | <10
17 | 25 (≈ 76.6 µM) | 25 (≈ 76.6 µM) | 25 (≈ 76.6 µM) | 25 (≈ 76.6 µM) | 25 (≈ 76.6 µM) | 25 (≈ 76.6 µM) | 25 (≈ 76.6 µM) | 25 (≈ 76.6 µM) | CCSc1nnc(-c2ccccc2COc2ccc(C)cc2)o1 | <10 | <10 | <10 | <10 | <10 | <10 | <10 | <10
18 | 25 (≈ 64.4 µM) | 25 (≈ 64.4 µM) | 25 (≈ 64.4 µM) | 25 (≈ 64.4 µM) | 25 (≈ 64.4 µM) | 25 (≈ 64.4 µM) | 25 (≈ 64.4 µM) | 25 (≈ 64.4 µM) | Cc1cccc(OCc2ccccc2-c2nnc(SCc3ccccc3)o2)c1 | <10 | <10 | <10 | <10 | <10 | <10 | <10 | <10
19 | 25 (≈ 64.4 µM) | 25 (≈ 64.4 µM) | 25 (≈ 64.4 µM) | 25 (≈ 64.4 µM) | 25 (≈ 64.4 µM) | 25 (≈ 64.4 µM) | 25 (≈ 64.4 µM) | 25 (≈ 64.4 µM) | Cc1ccc(OCc2ccccc2-c2nnc(SCc3ccccc3)o2)cc1 | <10 | <10 | <10 | <10 | <10 | <10 | <10 | <10
20 |  |  | 12.5 (≈ 33.1 µM) |  | 12.5 (≈ 33.1 µM) | 12.5 (≈ 33.1 µM) | 12.5 (≈ 33.1 µM) |  | Cc1cccc(OCc2ccccc2-c2nnc(-c3cccnc3Cl)o2)c1 |  |  | 11 |  | 11 | 11 | 11 | 

Reference: ChEMBL document CHEMBL1275272, “Synthesis, characterization and antimicrobial activity of some disubstituted 1,3,4-oxadiazoles carrying 2-(aryloxymethyl)phenyl moiety” (2010)
